One may read the Papp as the rate of passage across a membrane or cell layer, normalised by area and donor concentration. The IC50 is the midpoint of a concentration-inhibition curve. Broadly, the bioavailability is dose-corrected exposure relative to a reference, in per cent. A higher bioavailability goes with good availability. Broadly, the half-life is how long it takes for the measured level to halve. The low end stands for fast loss, the high end for slow loss. In general, MRT refers to a mean duration of stay, worked out from the concentration-time curve.

SMILES strings stand for the structures. Where only a bound is given, the exact number is not on record here.

This is an account of results in ChEMBL document CHEMBL4715933, “Identification of Potent Reverse Indazole Inhibitors for HPK1” (ACS Med Chem Lett, 2021).

A short description of data set [1]: Total Plasma clearance in Wistar Han rat at 0.5 mg/kg, iv or 0.5 mg/kg, po. The format is ADME, organism-based. The gist of the method:
(§1)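 Male Wistar Han rats given 0.5 mg/kg intravenously and 0.5 mg/kg orally, both as solutions in DMSO/PEG400/H2O. Plasma clearance, volume of distribution, half-life and oral bioavailability determined. Unbound parameters correct for plasma protein binding.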

Data set [2] in a line: Apparent permeability of compound in dog MDCKII cells. In kind it is ADME, cell-based, Canis lupus familiaris, MDCK-II. As to conditions: MDCK.
Data set [3] addresses T1, Mitogen-activated protein kinase kinase kinase kinase 1 (Homo sapiens, UniProt Q92918). Kind of data set: Inhibition of HPK1 in human PBMC assessed as inhibition of SLP76 phosphorylation by ELISA. The gist of the method:
(§2)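 Target-engagement assay in human peripheral blood mononuclear cells with ELISA readout of SLP76 phosphorylation. Total-cell IC50 reported. Unbound IC50 obtained by correcting for compound binding to the 10% FBS present in the assay medium.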
(An ELISA detects its analyte on a solid surface through an enzyme-linked reagent.)
Target sequence in this assay (Q92918 whole entry): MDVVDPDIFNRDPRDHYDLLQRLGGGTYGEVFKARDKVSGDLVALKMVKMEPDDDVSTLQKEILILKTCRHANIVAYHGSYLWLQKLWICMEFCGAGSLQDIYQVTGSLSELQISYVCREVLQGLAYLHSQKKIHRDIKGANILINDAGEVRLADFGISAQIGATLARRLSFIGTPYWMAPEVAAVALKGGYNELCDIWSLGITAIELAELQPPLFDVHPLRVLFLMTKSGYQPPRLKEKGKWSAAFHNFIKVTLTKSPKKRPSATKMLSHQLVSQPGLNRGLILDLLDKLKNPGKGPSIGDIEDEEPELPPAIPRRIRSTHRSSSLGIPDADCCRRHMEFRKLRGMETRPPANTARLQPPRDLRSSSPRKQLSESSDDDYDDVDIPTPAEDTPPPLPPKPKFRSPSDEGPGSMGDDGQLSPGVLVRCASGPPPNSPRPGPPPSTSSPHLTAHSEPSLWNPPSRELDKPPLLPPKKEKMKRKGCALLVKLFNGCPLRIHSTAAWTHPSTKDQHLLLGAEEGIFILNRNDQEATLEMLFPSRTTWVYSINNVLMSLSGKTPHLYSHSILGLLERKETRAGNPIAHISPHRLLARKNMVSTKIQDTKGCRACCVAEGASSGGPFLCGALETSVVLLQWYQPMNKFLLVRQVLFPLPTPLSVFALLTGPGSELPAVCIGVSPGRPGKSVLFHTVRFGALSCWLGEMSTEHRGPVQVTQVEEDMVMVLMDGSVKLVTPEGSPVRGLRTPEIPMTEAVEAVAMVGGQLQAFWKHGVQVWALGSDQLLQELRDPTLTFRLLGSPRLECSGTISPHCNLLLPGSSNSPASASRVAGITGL

Data set [4] deals with T1, Mitogen-activated protein kinase kinase kinase kinase 1. Kind of data set: Displacement of Tracer 222 from N-terminal GST-tagged human recombinant HPK1 (1 to 346 residues ) expressed in baculovirus-infected Sf9 cells incubated for 1 hr by HTRF lanthascreen binding assay. The method, boiled down:
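Binding (tracer-displacement) format run with tracer at a concentration approximately equal to its Kd; IC50 derived from displacement.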
On the technique in general: In TR-FRET formats the signal depends on donor and acceptor labels being close together.
Target sequence in this assay (Q92918 whole entry): as above

Data set [5] in a line: Unbound clearance in Wistar Han rat at 0.5 mg/kg, iv or 0.5 mg/kg, po. Conditions: in vivo. In kind it is ADME, organism-based. The gist of the method: as §1
Data set [6] can be described thus: Oral bioavailability in Wistar Han rat at 0.5 mg/kg. As to conditions: in vivo. The format is ADME, organism-based. The method, boiled down:
as §1

The species entered for data set [7] is Homo sapiens. Kind of data set: Selectivity ratio of IC50 for JAK2 (unknown origin) by ATP competitive binding assay to IC50 for N-terminal GST-tagged human recombinant HPK1 (1 to 346 residues ) expressed in baculovirus-infected Sf9 cells by HTRF lanthascreen binding assay. The gist of the method: (§3)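 Ratio of off-target kinase IC50 (JAK1, JAK2 or CDK2) to HPK1 IC50. The off-target kinase assays were run at ATP approximately equal to Km(ATP). HPK1 IC50 came from the tracer-displacement assay with tracer at approximately Kd(tracer).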

The species named for data set [8] is Homo sapiens. Kind of data set: Selectivity ratio of IC50 for JAK1 (unknown origin) by ATP competitive binding assay to IC50 for N-terminal GST-tagged human recombinant HPK1 (1 to 346 residues ) expressed in baculovirus-infected Sf9 cells by HTRF lanthascreen binding assay. The gist of the method:
as §3

The target of data set [9] is T1, Mitogen-activated protein kinase kinase kinase kinase 1. Kind of data set: Inhibition of HPK1 in human PBMC assessed as unbound concentration required for inhibition of SLP76 phosphorylation by ELISA corrected to binding to 10% FBS. The gist of the method: as §2
Target sequence in this assay (Q92918 whole entry, looked up): as the sequence (Q92918 whole entry) above
Data set [10] can be described thus: Half life in Wistar Han rat at 0.5 mg/kg, iv or 0.5 mg/kg, po. The format is ADME, organism-based. As to conditions: in vivo. The gist of the method: as §1
Data set [11] is described as follows: Unbound volume of distribution in Wistar Han rat at 0.5 mg/kg, iv or 0.5 mg/kg, po. Conditions: in vivo. The format is ADME, organism-based. The method, boiled down:
as §1

Data set [12] can be described thus: Volume of distribution in Wistar Han rat at 0.5 mg/kg, iv or 0.5 mg/kg, po. Conditions: in vivo. The format is ADME, organism-based. The gist of the method: as §1
The species entered for data set [13] is Homo sapiens. Kind of data set: Selectivity ratio of IC50 for CDK2 (unknown origin) by ATP competitive binding assay to IC50 for N-terminal GST-tagged human recombinant HPK1 (1 to 346 residues ) expressed in baculovirus-infected Sf9 cells by HTRF lanthascreen binding assay. The method, boiled down:
as §3

Data set [14] is described as follows: Total Plasma clearance in Wistar Han rat at 0.1 mg/kg, iv. In kind it is ADME, organism-based. The method, boiled down:
(§4)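 Male Wistar Han rats dosed intravenously at 0.1 mg/kg, given as a solution in DMSO/PEG400/H2O. Plasma PK parameters derived: total plasma clearance, volume of distribution, mean residence time and half-life. Unbound clearance accounts for plasma protein binding.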

The nature of data set [15]: Volume of distribution in Wistar Han rat at 0.1 mg/kg, iv. In kind it is ADME, organism-based. As to conditions: in vivo. The method, boiled down:
as §4

Data set [16] in a line: Mean residence time in Wistar Han rat at 2 mg/kg, iv. In kind it is ADME, organism-based. As to conditions: in vivo. The method, boiled down: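 Male Wistar Han rats received a single intravenous dose of 2 mg/kg, formulated as a solution in 30% captisol/70% water. Mean residence time derived from plasma concentration–time data.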
Data set [17] is described as follows: Unbound clearance in Wistar Han rat at 0.1 mg/kg, iv. Conditions: in vivo. The format is ADME, organism-based. The method, boiled down:
as §4

Data set [18] is described as follows: Half life in Wistar Han rat at 0.1 mg/kg, iv. In kind it is ADME, organism-based. As to conditions: in vivo. The gist of the method:
as §4

In [1], `COc1cccc(F)c1-c1cc2c(cn1)cnn2-c1cccc(N2CC3CCC(C2)N3C)n1` displayed a clearance of 19 mL/min/kg. For the same molecule, the Papp in data set [2] was 26 ×10⁻⁶ cm/s. Moreover, the IC50 in [3] stood at 4000 nM; in data set [4] it was 1.1 nM. The same molecule registered a CL free in [5] of 1197 mL/min/kg. Moreover, the bioavailability in data set [6] amounted to 67%. The Ratio IC50 in the data set filed under Homo sapiens [7] turned out to be 1450; in the data set listed under Homo sapiens [8], 8960; in the data set filed under Homo sapiens [13], 61. For the same molecule, the fIC50 in data set [9] came to 0.3 µM. Besides, the half-life in data set [10] was 2.1 h. Moreover, in data set [11], the Vdu was found to be 143 L/kg. Besides, the Vd in data set [12] stood at 2.3 L/kg.

On to `COc1ccncc1-c1ccc2cnn(-c3ccnc(N4CCOCC4)c3)c2c1`, for which the IC50 in data set [4] was 2200 nM. The Ratio IC50 in the data set filed under Homo sapiens [7] and in the data set listed under Homo sapiens [8] was 4 in each case. The clearance in [14] came to 31 mL/min/kg. Besides, in data set [15], the Vd was found to be 2.1 L/kg. Also, the MRT in data set [16] is 1.2 h.

Take `COc1cccc(F)c1-c1cc2c(cn1)cnn2-c1cccc(N2CCN(C)CC2)n1`: in data set [17], the CL free amounted to 2171 mL/min/kg. Moreover, the Papp in [2] worked out at 28 ×10⁻⁶ cm/s. Besides, the half-life in data set [18] is 2.3 h. In addition, the IC50 in [3] amounted to 8000 nM; in data set [4], 2.6 nM. Further, the Ratio IC50 in the data set filed under Homo sapiens [7] came to 135; in the data set listed under Homo sapiens [8], 751; in the data set listed under Homo sapiens [13] it was 44. Besides, the fIC50 in data set [9] was 0.6 µM. In data set [14], this molecule returned a clearance of 9.4 mL/min/kg. This molecule returned a Vd in [15] of 1.1 L/kg.

In data set [1], `COc1cccc(F)c1-c1cc2c(cn1)cnn2-c1cccc(N2C[C@@H]3C[C@H]2CN3C)n1` yielded a clearance of 4.2 mL/min/kg. Besides, the Papp in [2] was found to be 34 ×10⁻⁶ cm/s. Also, the results for the half-inhibitory concentration (IC50) in data set [3] and in data set [4] were 4300 nM and 1.9 nM, respectively. In data set [5], this molecule registered a CL free of 2962 mL/min/kg. The bioavailability in data set [6] is > 100%. The Ratio IC50 was 599 in the data set listed under Homo sapiens [7], 5190 in the data set listed under Homo sapiens [8] and 61 in the data set filed under Homo sapiens [13]. Moreover, the fIC50 in data set [9] amounted to 1.1 µM. Also, the half-life in [10] is 1.8 h. For the same molecule, the Vd in [12] is 0.5 L/kg.
